Active and inactive are the calls of the source. The calls are words filed in the database; no cut-off is given here.
How the values were obtained:
Ancylostoma ceylanicum = experiment: Compound was evaluated for the biological activity against Ancylostoma ceylanicum in hamsters at the 250 mg/kg; type: functional
Method in brief: (§1)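 Hamsters of either sex (40–60 g) infected orally with 60 third-stage larvae. Test compound given orally as a single dose on day 20 ± 1 postinfection, starting at 250 mg/kg × 1. Lower doses were used for active compounds to establish dose–response. Method of Ray et al. as modified locally.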

Rattus norvegicus [1] = experiment: Compound was evaluated for the biological activity against Hymenolepsis nana (rats) at the 250 mg/kg; insignificant activity; type: functional, organism-based; design: dose 250 mg/kg
Method in brief: (§2)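 Male rats (25–35 g) infected orally with 200 viable eggs. Infection confirmed by ovoscopic examination on days 17–20 postinoculation. Positive rats dosed orally on day 20 ± 1, initially 250 mg/kg × 1, then lower doses for dose–response. Method of Steward.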

[2] = test system: Nippostrongylus brasiliensis; experiment: (§3) Anti-nematode activity against Nippostrongylus brasiliensis in rats at 250 mg/kg; Insignificant activity.; type: functional
Cricetinae gen. sp. [3] = experiment: Compound was evaluated for the biological activity against Ancylostoma ceylanicum (hamsters and dogs) at the 50 mg/kg; type: functional, Cricetulus griseus
Rattus norvegicus [4] = experiment: Compound was evaluated for the biological activity against Hymenolepsis nana (rats) at the 50 mg/kg; type: functional; method in brief: as §2
Cricetinae gen. sp. [5] = experiment: Compound was evaluated for the biological activity against Ancylostoma ceylanicum in hamsters at the 100 mg/kg; type: functional, Cricetulus griseus; method in brief: as §1
Rattus norvegicus [6] = experiment: Compound was evaluated for the biological activity against Nippostrongylus brasiliensis (rats) at the 100 mg/kg; type: functional
Method in brief: (§4)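 Male rats (25–40 g) inoculated subcutaneously with 500 larvae taken from 6–8-day-old fecal culture. Compounds given orally on day 9 postinfection at 250 mg/kg × 3, with lower doses as follow-up for active compounds. Steward technique as modified by Katiyar and Sen.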

Rattus norvegicus [7] = experiment: Compound was evaluated for the biological activity against Nippostrongylus brasiliensis in rats at the 250 mg/kg; type: functional; method in brief: as §4
Rattus norvegicus [8] = experiment: Compound was evaluated for the biological activity against Hymenolepsis nana (rats) at the 250 mg/kg; type: functional; method in brief: as §2
Rattus norvegicus [9] = experiment: Compound was evaluated for the biological activity against Hymenolepsis nana (rats)at the 250 mg/kg; insignificant activity; type: functional, organism-based; design: dose 250 mg/kg; method in brief: as §2
Rattus norvegicus [10] = experiment: Compound was evaluated for the biological activity against Hymenolepsis nana (rats) at the 100 mg/kg; type: functional; method in brief: as §2
Cricetinae gen. sp. [11] = experiment: Compound was evaluated for the biological activity against Ancylostoma ceylanicum in hamsters at the 250 mg/kg; insignificant activity; type: functional, organism-based; design: dose 250 mg/kg; conditions: Cricetulus griseus; method in brief: as §1
Cricetinae gen. sp. [12] = experiment: Compound was evaluated for the biological activity against Ancylostoma ceylanicum in hamsters at the 100 mg/kg; insignificant activity; type: functional, organism-based; design: dose 100 mg/kg; conditions: Cricetulus griseus; method in brief: as §1
Cricetinae gen. sp. [13] = experiment: Compound was evaluated for the biological activity against Ancylostoma ceylanicum in hamsters at the 50 mg/kg; type: functional, Cricetulus griseus; method in brief: as §1
[14] = as §3; type: functional
Canis familiaris [15] = experiment: Efficiency against Ancylostoma ceylanicum (hookworm) in dog at the 25 x 3 mg/kg; type: functional, Canis lupus familiaris
Canis familiaris [16] = experiment: Efficiency against Ancylostoma ceylanicum (hookworm) in dog at the 10 x 3 mg/kg; type: functional, Canis lupus familiaris
Mus musculus = experiment: Efficiency against Syphacia obvelata (pinworm) in mouse at the 12.5 x 3 mg/kg; type: functional
Method in brief: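 Adult mice of both sexes (20–30 g) with pinworm infection, assessed by Standon's method. Oral dosing started at 25 mg/kg × 3, followed by lower doses for active compounds. Mebendazole at 50 mg/kg × 3 served as positive control.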

Rattus norvegicus [17] = experiment: Compound was evaluated for the biological activity against Hymenolepsis nana (rats) at the 100-50 mg/kg; type: functional; method in brief: as §2
Cricetinae gen. sp. [18] = experiment: Compound was evaluated for the biological activity against Ancylostoma ceylanicum in hamsters at the 100-6.25 mg/kg; type: functional, Cricetulus griseus; method in brief: as §1
Felis catus [19] = experiment: Efficiency against Ancylostoma tubaeformis (hookworm) in cat at the 10 x 3 mg/kg; inactive; type: functional, organism-based; design: dose 3 mg/kg; conditions: at 3 mg/kg
Rattus norvegicus [20] = experiment: Efficiency against L carinii (filarid worm) in cotton (on microfilariae) rat at the 30 x 5 mg/kg (ip); type: functional
Felis catus [21] = experiment: Efficiency against Ancylostoma tubaeformis (hookworm) in cat at the 25 x 3 mg/kg; type: functional
Rattus norvegicus [22] = experiment: Compound was evaluated for the biological activity against Nippostrongylus brasiliensis in rats at the 25 mg/kg; type: functional; method in brief: as §4
Canis familiaris (dog) [23] = experiment: Efficiency against Toxocara species. (Ascaris) in dog at the 25 x 3 mg/kg
Rattus norvegicus [24] = experiment: Compound was evaluated for the biological activity against Hymenolepsis nana (rats) at the 25 mg/kg; type: functional; method in brief: as §2
Rattus norvegicus [25] = experiment: Efficiency against L carinii (filarid worm) in cotton (against adults) rat at the 30 x 5 mg/kg (ip); type: functional
Rattus norvegicus [26] = experiment: Compound was evaluated for the biological activity against Nippostrongylus brasiliensis in rats at the 100-50 mg/kg; type: functional; method in brief: as §4
Rattus norvegicus [27] = experiment: Efficiency against L carinii (filarid worm) in cotton (against both microfilariae and adults) rat at the 50 x 5 mg/kg (po); inactive; type: functional, organism-based; design: dose 5 mg/kg; conditions: at 5 mg/kg
Cricetinae gen. sp. [28] = experiment: Compound was evaluated for the biological activity against Ancylostoma ceylanicum in hamsters at the 3.12 mg/kg; type: functional, Cricetulus griseus; method in brief: as §1
Rattus norvegicus [29] = experiment: Efficiency against L carinii (filarid worm) in cotton (against both microfilariae and adults) rat at the 10 x 5 mg/kg (ip); inactive; type: functional, organism-based; design: dose 5 mg/kg; conditions: at 5 mg/kg
Rattus norvegicus [30] = experiment: Efficiency against L carinii (filarid worm) in cotton (on adults) rat at the 30 x 5 mg/kg (ip); type: functional
Rattus norvegicus [31] = experiment: Efficiency against L carinii (filarid worm) in cotton (against microfilariae and inactive against adults) rat at 100 x 5 mg/kg (po); type: functional
Canis familiaris (dog) [32] = experiment: Efficiency against Taenia species. (tapeworm) in dog at the 25 x 3 mg/kg; inactive; conditions: at 3 mg/kg
Rattus norvegicus [33] = experiment: Compound was evaluated for the biological activity against Hymenolepsis nana (rats) at the 200 mg/kg; type: functional; method in brief: as §2
Rattus norvegicus [34] = experiment: Compound was evaluated for the biological activity against Hymenolepsis nana (rats) aat the 250 mg/kg; type: functional; method in brief: as §2
Cricetinae gen. sp. [35] = experiment: Compound was evaluated for the biological activity against Ancylostoma ceylanicum in hamsters at the 10 mg/kg; type: functional, Cricetulus griseus; method in brief: as §1
Cricetinae gen. sp. [36] = experiment: Compound was evaluated for the biological activity against Ancylostoma ceylanicum in hamsters at the 100-25 mg/kg; type: functional, Cricetulus griseus; method in brief: as §1

Structure (SMILES) | Activity (Ancylostoma ceylanicum) [%] | Activity (Rattus norvegicus [1]) | Activity [2] | Activity (Rattus norvegicus [8]) [%] | other results
COC(=O)Nc1nc2cc(C(=O)Nc3ccc(S(=O)(=O)c4ccc(NC(=O)c5ccc6[nH]c(NC(=O)OC)nc6c5)cc4)cc3)ccc2[nH]1 | 48.2 | inactive | inactive |  | 
COC(=O)Nc1nc2cc(C(=O)N(C(C)C)C(C)C)ccc2[nH]1 | 100 |  |  | 100 | Activity (Cricetinae gen. sp. [3]): 88.8%; Activity (Rattus norvegicus [4]): 100%; Activity (Cricetinae gen. sp. [5]): 100%; Activity (Rattus norvegicus [6]): 100%; Activity (Rattus norvegicus [7]): 100%
COC(=O)Nc1nc2cc(C(=O)N3CCCCC3)ccc2[nH]1 | 100 |  |  |  | Activity (Rattus norvegicus [9]): inactive
CCCN(CCC)C(=O)c1ccc2[nH]c(NC(=O)OC)nc2c1 | 100 |  | inactive | 100 | Activity (Cricetinae gen. sp. [5]): 75%; Activity (Rattus norvegicus [10]): 100%
CCN(CC)C(=O)c1ccc2[nH]c(NC(=O)OC)nc2c1 | 100 |  |  | 100 | Activity (Rattus norvegicus [7]): 100%
COC(=O)Nc1nc2cc(C(=O)NCCNC(=O)c3ccc4[nH]c(NC(=O)OC)nc4c3)ccc2[nH]1 | 50 | inactive | inactive |  | 
COC(=O)Nc1nc2cc(C(=O)NCCc3ccc(NC(=O)c4ccc5[nH]c(NC(=O)OC)nc5c4)cc3)ccc2[nH]1 | 50 | inactive | inactive |  | 
CCCCNC(=O)c1ccc2[nH]c(NC(=O)OC)nc2c1 | 100 |  | inactive | 100 | 
COC(=O)Nc1nc2cc(C(=O)Nc3nccs3)ccc2[nH]1 |  | inactive | inactive |  | Activity (Cricetinae gen. sp. [11]): inactive
COC(=O)Nc1nc2cc(C(=O)Nc3ncc(C)s3)ccc2[nH]1 | 100 |  | inactive | 100 | Activity (Rattus norvegicus [10]): 100%
CNC(=O)c1ccc2[nH]c(NC(=O)OC)nc2c1 | 95 |  | inactive | 100 | 
COC(=O)Nc1nc2cc(C(=O)Nc3ccc(F)cc3)ccc2[nH]1 | 100 |  | inactive | 100 | 
COC(=O)Nc1nc2cc(C(=O)NC3=NCCS3)ccc2[nH]1 | 100 |  | inactive | 100 | Activity (Cricetinae gen. sp. [12]): inactive; Activity (Cricetinae gen. sp. [13]): 55.5%
COC(=O)Nc1nc2cc(C(=O)Nc3ccccn3)ccc2[nH]1 | 95 | inactive | inactive |  | 
CCOC(=O)Nc1nc2cc(C(=O)Nc3ccccc3)ccc2[nH]1 | 50 | inactive | inactive |  | 
COC(=O)Nc1nc2cc(C(=O)Nc3nc4ccc(OC)cc4s3)ccc2[nH]1 |  | inactive |  |  | Activity [14]: 86.6%; Activity (Cricetinae gen. sp. [11]): inactive
COC(=O)Nc1nc2cc(C(=O)Nc3ccc(Sc4ccc(NC(=O)c5ccc6[nH]c(NC(=O)OC)nc6c5)cc4)cc3)ccc2[nH]1 | 48.2 | inactive | inactive |  | 
COC(=O)Nc1nc2cc(C(=O)N3CCN(c4ccccn4)CC3)ccc2[nH]1 | 100 |  |  | 100 | Efficiency (Canis familiaris [15]): 100%; Efficiency (Canis familiaris [16]): 100%; Efficiency (Mus musculus): 100%; Activity (Rattus norvegicus [17]): 100%; Activity (Cricetinae gen. sp. [18]): 100%; Efficiency (Felis catus [19]): inactive; Efficiency (Rattus norvegicus [20]): 97%; Efficiency (Felis catus [21]): 100%; Activity (Rattus norvegicus [22]): 60%; Efficiency (Canis familiaris (dog) [23]): 100%; Activity (Rattus norvegicus [24]): 100%; Efficiency (Rattus norvegicus [25]): 100%; Activity (Rattus norvegicus [26]): 100%; Efficiency (Rattus norvegicus [27]): inactive; Activity (Cricetinae gen. sp. [28]): 88%; Efficiency (Rattus norvegicus [29]): inactive; Efficiency (Rattus norvegicus [30]): 100%; Activity (Rattus norvegicus [7]): 100%; Efficiency (Rattus norvegicus [31]): 94.8%; Efficiency (Canis familiaris (dog) [32]): inactive
CCCCCCCCNC(=O)c1ccc2[nH]c(NC(=O)OC)nc2c1 | 100 |  | inactive |  | Activity (Rattus norvegicus [33]): 100%
COC(=O)Nc1nc2cc(NC(=O)c3ccc(C(=O)Nc4ccc5[nH]c(NC(=O)OC)nc5c4)cc3)ccc2[nH]1 | 100 | inactive | inactive |  | Activity (Cricetinae gen. sp. [13]): 66.6%
COC(=O)Nc1nc2cc(C(=O)N3CCN(c4ccccc4)CC3)ccc2[nH]1 | 100 |  |  |  | Activity (Cricetinae gen. sp. [18]): 100%; Activity (Rattus norvegicus [22]): 86.6%; Activity (Rattus norvegicus [4]): 100%; Activity (Rattus norvegicus [26]): 100%; Activity (Cricetinae gen. sp. [28]): 77%; Activity (Rattus norvegicus [34]): 100%; Activity (Rattus norvegicus [7]): 100%; Activity (Rattus norvegicus [10]): 100%
COC(=O)Nc1nc2cc(C(=O)Nc3ccccc3)ccc2[nH]1 | 87 |  | inactive |  | 
COC(=O)Nc1nc2cc(C(=O)NC3CCCCC3)ccc2[nH]1 | 100 | inactive |  |  | Activity (Rattus norvegicus [7]): 63.2%
COC(=O)Nc1nc2cc(C(=O)N3CCOCC3)ccc2[nH]1 | 100 |  |  | 100 | Activity (Cricetinae gen. sp. [18]): 100%; Activity (Rattus norvegicus [22]): 50%; Activity (Rattus norvegicus [4]): 100%; Activity (Rattus norvegicus [26]): 100%; Activity (Cricetinae gen. sp. [28]): 83%; Activity (Rattus norvegicus [7]): 100%; Activity (Rattus norvegicus [10]): 100%
COC(=O)Nc1nc2cc(C(=O)NCc3ccco3)ccc2[nH]1 | 100 |  | inactive | 100 | Activity (Cricetinae gen. sp. [35]): 57%; Activity (Rattus norvegicus [24]): 100%; Activity (Rattus norvegicus [4]): 100%; Activity (Rattus norvegicus [10]): 100%; Activity (Cricetinae gen. sp. [36]): 100%
COC(=O)Nc1nc2cc(C(=O)Nc3cccc(C)n3)ccc2[nH]1 | 100 |  | inactive | 100 | Activity (Cricetinae gen. sp. [5]): 100%; Activity (Cricetinae gen. sp. [13]): 92.5%
COC(=O)Nc1nc2cc(C(=O)Nc3ccncc3)ccc2[nH]1 | 75 | inactive | inactive |  | 
CCOC(=O)Nc1nc2cc(C(=O)NCCc3ccc(OC)c(OC)c3)ccc2[nH]1 |  | inactive |  |  | 

Reference: ChEMBL document CHEMBL1122704, “Syntheses and anthelmintic activity of alkyl 5(6)-(substituted-carbamoyl)- and 5(6)-(disubstituted-carbamoyl)benzimidazole-2-carbamates and related compounds” (1984)
